Consider 22 compounds from ChEMBL document CHEMBL4330076, “Quinazolin-2,4-dione-Based Hydroxamic Acids as Selective Histone Deacetylase-6 Inhibitors for Treatment of Non-Small Cell Lung Cancer” (J Med Chem, 2019).

One assay is filed under the species Homo sapiens. Nature of the assay: Selectivity ratio of IC50 for human full-length recombinant HDAC1 expressed in baculovirus infected Sf9 insect cells to IC50 for human full-length recombinant HDAC6 expressed in baculovirus infected Sf9 insect cells.
The test system of assay [1] is Lewis lung carcinoma cell line. Nature of the assay: Cytotoxicity against mouse LL/2 cells at 0.8 uM after 72 hrs in presence of paclitaxel by crystal violet staining-based assay. In kind it is functional, cell-based.
Assay [2] has as its system Lewis lung carcinoma cell line. Nature of the assay: Antitumor activity against mouse LL/2 cells implanted in C57BL/6 mouse assessed as tumor growth inhibition at 10 mg/kg, ip qd administered for 5 days. It is filed as functional, organism-based.
The subject of assay [3] is Lewis lung carcinoma cell line. The assay can be described thus: Decrease in PD-L1 expression in mouse LL/2 cells at 10 uM after 24 hrs by Western blot analysis. In general terms: Immunoblotting shows a protein as a band on a membrane.
The test system of assay [4] is Lewis lung carcinoma cell line. The assay can be described thus: Antitumor activity against mouse LL/2 cells implanted in C57BL/6 mouse assessed as tumor growth inhibition at 20 mg/kg, po qd administered for 21 consecutive days. It is filed as functional, organism-based.
Assay [5] concerns Lewis lung carcinoma cell line. The assay can be described thus: Cytotoxicity against mouse LL/2 cells at 0.8 uM after 72 hrs in presence of paclitaxel by crystal violet staining-based assay relative to control. It is filed as functional, cell-based.
Assay [6] addresses T1, Protein deacetylase HDAC6 (Mus musculus) (UniProt Q9Z2V5).
T1 sequence (whole entry): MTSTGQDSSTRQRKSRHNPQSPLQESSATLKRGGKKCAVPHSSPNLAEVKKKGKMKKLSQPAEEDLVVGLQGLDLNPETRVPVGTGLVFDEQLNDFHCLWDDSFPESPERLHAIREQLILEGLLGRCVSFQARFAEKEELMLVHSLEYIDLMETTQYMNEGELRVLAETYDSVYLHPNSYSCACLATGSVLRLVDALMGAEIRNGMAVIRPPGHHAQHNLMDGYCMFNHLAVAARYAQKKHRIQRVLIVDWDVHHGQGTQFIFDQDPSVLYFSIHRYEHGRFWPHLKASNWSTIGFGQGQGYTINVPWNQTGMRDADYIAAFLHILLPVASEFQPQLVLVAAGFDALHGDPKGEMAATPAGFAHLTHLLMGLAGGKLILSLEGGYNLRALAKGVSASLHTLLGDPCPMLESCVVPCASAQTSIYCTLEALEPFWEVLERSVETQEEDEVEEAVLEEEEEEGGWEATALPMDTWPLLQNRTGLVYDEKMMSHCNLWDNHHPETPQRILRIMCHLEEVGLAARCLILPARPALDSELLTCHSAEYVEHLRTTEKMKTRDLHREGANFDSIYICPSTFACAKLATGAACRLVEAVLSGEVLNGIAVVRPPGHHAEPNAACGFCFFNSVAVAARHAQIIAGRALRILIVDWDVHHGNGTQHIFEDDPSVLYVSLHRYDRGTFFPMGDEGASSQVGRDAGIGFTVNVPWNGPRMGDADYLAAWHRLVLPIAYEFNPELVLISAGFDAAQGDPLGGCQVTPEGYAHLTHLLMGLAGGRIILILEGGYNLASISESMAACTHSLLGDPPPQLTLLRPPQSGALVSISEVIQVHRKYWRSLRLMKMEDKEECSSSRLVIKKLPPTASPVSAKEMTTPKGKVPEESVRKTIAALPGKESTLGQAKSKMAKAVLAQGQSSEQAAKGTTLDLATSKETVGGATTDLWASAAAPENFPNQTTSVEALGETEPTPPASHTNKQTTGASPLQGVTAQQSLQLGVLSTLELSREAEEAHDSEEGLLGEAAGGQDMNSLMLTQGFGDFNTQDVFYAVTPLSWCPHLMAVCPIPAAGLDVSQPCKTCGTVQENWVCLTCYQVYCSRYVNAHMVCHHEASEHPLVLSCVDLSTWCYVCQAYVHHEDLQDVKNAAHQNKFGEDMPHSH
Nature of the assay: Inhibition of HDAC6 in mouse LL/2 cells assessed as reduction in PD-L1 expression at 2 to 10 uM after 24 hrs by Western blot analysis. In kind it is cell-based.

Assay [7] has as its system Lewis lung carcinoma cell line. Nature of the assay: Induction of multi-nuclei formation in mouse LL/2 cells at 0.8 uM after 24 hrs in presence of paclitaxel by 4',6-diamidino-2-phenylindole staining-based assay. In kind it is functional, cell-based.
The target of assay [8] is T1, Protein deacetylase HDAC6 (Mus musculus). The assay can be described thus: Inhibition of HDAC6 in mouse LL/2 cells assessed as induction of alpha tubulin acetylation at 4 uM in presence of paclitaxel after 24 hrs by Western blot analysis relative to control. In kind it is cell-based.
Assay [9] has the same target. The assay can be described thus: Inhibition of HDAC6 in mouse LL/2 cells assessed as reduction in PD-L1 expression at 2 to 5 uM in presence of paclitaxel after 24 hrs by Western blot analysis. In kind it is cell-based.
Assay [10] relates to Lewis lung carcinoma cell line. Nature of the assay: Cytotoxicity against mouse LL/2 cells at 0 to 10 uM after 72 hrs in presence of paclitaxel by MTT assay relative to control. In kind it is functional, cell-based. The procedure, abridged:
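Mouse LL/2 lung cancer cells cultured for 72 h with increasing inhibitor concentrations (0–10 μM) together with paclitaxel. Viability read by MTT. Combination assessed by the Chou-Talalay method as a combination index.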

Assay [11] concerns the target Histone deacetylase 1 (Homo sapiens) (UniProt Q13547). Nature of the assay: Inhibition of HDAC1 in human A549 cells assessed as effect on histone H3 acetylation level at 1 uM after 24 hrs by Western blot analysis. In kind it is cell-based.
Assay [12] addresses T1, Protein deacetylase HDAC6 (Mus musculus). The assay can be described thus: Inhibition of HDAC6 in mouse LL/2 cells assessed as induction of alpha tubulin acetylation at 0.8 uM in presence of paclitaxel after 24 hrs by Western blot analysis relative to control. It is filed as cell-based.
The target is the same in assay [13]. The assay can be described thus: Inhibition of HDAC6 in mouse LL/2 cells assessed as induction of alpha tubulin acetylation at 0.8 uM after 24 hrs by Western blot analysis relative to control. In kind it is cell-based.
For assay [14] the target is unchanged. Nature of the assay: Inhibition of HDAC6 in mouse LL/2 cells assessed as reduction in PD-L1 expression at 10 uM after 24 hrs by Western blot analysis. It is filed as cell-based.

Calls of active or inactive are those of the source. The calls are words filed in the database; no cut-off is given here.

Chain of Histone deacetylase 1 (Homo sapiens) (Q13547 whole entry): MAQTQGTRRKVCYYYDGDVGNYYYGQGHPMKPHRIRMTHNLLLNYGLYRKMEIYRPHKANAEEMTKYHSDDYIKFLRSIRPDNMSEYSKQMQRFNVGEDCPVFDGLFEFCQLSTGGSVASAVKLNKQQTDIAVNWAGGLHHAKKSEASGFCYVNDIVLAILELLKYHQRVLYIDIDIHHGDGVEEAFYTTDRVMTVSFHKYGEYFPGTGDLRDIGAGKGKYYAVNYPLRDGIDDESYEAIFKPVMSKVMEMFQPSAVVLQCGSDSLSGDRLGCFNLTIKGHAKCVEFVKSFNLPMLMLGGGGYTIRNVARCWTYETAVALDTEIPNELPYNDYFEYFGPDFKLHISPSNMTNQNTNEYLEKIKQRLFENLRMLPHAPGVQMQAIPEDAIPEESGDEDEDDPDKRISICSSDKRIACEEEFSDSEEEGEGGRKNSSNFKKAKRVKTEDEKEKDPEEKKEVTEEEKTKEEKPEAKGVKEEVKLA

Turning to `O=C(NO)c1ccc(Cn2c(=O)n(CCc3ccccc3)c(=O)c3ccc(F)cc32)cc1`, the Ratio IC50 in the assay listed under Homo sapiens turned out to be 1180.
On the same count and under the same terms, the result for `O=C(NO)c1ccc(Cn2c(=O)n(CCc3ccccc3)c(=O)c3cccnc32)cc1` reads 384; that for `COc1ccc(CCn2c(=O)c3ccccc3n(Cc3ccc(C(=O)NO)cc3)c2=O)cc1`, 369; that for `O=C(NO)c1ccc(Cn2c(=O)n(CCc3ccccc3)c(=O)c3ccccc32)s1`, 1150.
`O=C(NO)c1ccc(Cn2c(=O)n(CCc3cccc(C(F)(F)F)c3)c(=O)c3ccccc32)cc1`: in the assay listed under Homo sapiens, the Ratio IC50 is 529. Also, the result in [1] was Active.
For the compound `O=C(NO)c1ccc(Cn2c(=O)n(CCc3ccccc3)c(=O)c3ccc(C(F)(F)F)cc32)cc1`, the Ratio IC50 in the assay filed under Homo sapiens was 13.
On the same count and under the same terms, the result for `O=C(NO)c1ccc(Cn2c(=O)n(CCc3ccccc3)c(=O)c3cc(F)ccc32)cc1` reads 235; that for `O=C(NO)c1cc(Cn2c(=O)n(CCc3ccccc3)c(=O)c3ccccc32)cs1`, more than 8.
Still for that read-out and setting: the result for `O=C(NO)c1cccc(Cn2c(=O)n(CCc3ccccc3)c(=O)c3ccccc32)c1` reads more than 2; that for `O=C(NO)c1ccc(Cn2c(=O)n(CCc3ccccc3)c(=O)c3ccc(O)cc32)cc1`, 259; that for `COc1ccc2c(=O)n(CCc3ccccc3)c(=O)n(Cc3ccc(C(=O)NO)cc3)c2c1`, 235.
Same read-out and setting: the value for `O=C(NO)c1ccc(Cn2c(=O)n(CCc3ccc(O)cc3)c(=O)c3ccccc32)cc1` was 1820.
Take `CC(=O)O[C@H]1C(=O)[C@@]2(C)[C@H]([C@H](OC(=O)c3ccccc3)[C@]3(O)C[C@H](OC(=O)[C@H](O)[C@@H](NC(=O)c4ccccc4)c4ccccc4)C(C)=C1C3(C)C)[C@]1(OC(C)=O)CO[C@@H]1C[C@@H]2O`: the TGI result in [2] was “inactive”. In addition, the outcome in [3] was Active.
Consider `O=C(NO)c1ccc(Cn2c(=O)n(CCc3ccccc3)c(=O)c3ccc(Cl)cc32)cc1`, for which the Ratio IC50 in the assay filed under Homo sapiens was 434.
`O=C(NO)c1ccc(Cn2c(=O)n(CCc3ccc(F)cc3)c(=O)c3ccccc32)cc1`: the Ratio IC50 in the assay filed under Homo sapiens amounted to 470.
As for `O=C(NO)c1ccc(Cn2c(=O)n(CCc3ccccc3)c(=O)c3ccsc32)cc1`, in the assay filed under Homo sapiens, the Ratio IC50 was 443.
Regarding `Cc1ccc2c(=O)n(CCc3ccccc3)c(=O)n(Cc3ccc(C(=O)NO)cc3)c2c1`, in the assay filed under Homo sapiens, the Ratio IC50 is 64.
In the case of `O=C(NO)c1ccc(Cn2c(=O)n(CCc3ccccc3)c(=O)c3ccccc32)cc1`, the TGI result in assay [4] is “inactive”. The outcome in assay [5], in [7], in [10] and in assay [1] was Active. Besides, the inhibition result in [6], in assay [8] and in assay [9] was “Active” each time. Further, the inhibition entry in [11] was “inactive”. Further, the Ratio IC50 in the assay filed under Homo sapiens came to 2790. For the same compound, the fold change (FC) in assay [12] came out at 74.7; in assay [13], 42.7.
Regarding `O=C(NO)c1ccc(Cn2c(=O)n(CCc3cccc(F)c3)c(=O)c3ccccc32)cc1`, the Ratio IC50 in the assay listed under Homo sapiens was 1320.
`O=C(NO)c1ccc(Cn2c(=O)n(CCc3ccccc3)c(=O)c3cc(Cl)ccc32)cc1`: the Ratio IC50 in the assay listed under Homo sapiens is 539.
Regarding `O=C(NO)c1ccc(Cn2c(=O)n(CCc3ccccc3)c(=O)c3ccc(C4CC4)cc32)cc1`, the Ratio IC50 in the assay listed under Homo sapiens was 86.
Take `O=C(CCCCCCC(=O)Nc1ccccc1)NO`: the inhibition entry in [14] was “inactive”.
